An excerpt weighted towards active compounds, which were near 2% of everything screened.
NTR1 ag – agonists of human neurotensin receptor NTR1; P30989; NTR1-U2OS beta-arrestin-GFP spot imaging, agonist mode; activation, % at 20 µM; 0.17% of 330,000 active; AID 493036;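 active = activation at or above 40% of the spot to cytoplasm intensity ratio, with at least 20 cells analyzed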;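 note: 0% = DMSO without peptide and 100% = 100 nM NTR1 peptide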
CAL PDZ FP-1 – inhibitors of human CAL PDZ peptide binding | inhibition, % at 24.9 µM | 0.92% of 300,000 active | purified CAL PDZ, TMR-peptide fluorescence polarization, 1 h | Q9HD26;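 active = mean inhibition of at least 30% with at least half of replicates also reaching 30%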;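 note: 0% = DMSO neutral control and 100% = excess unlabeled competitor peptide PRC23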
PKA-R1A act – PKA-R1A complex activation; P00514+P68181; PKA-R1A dissociation, Cy5-IP20 fluorescence polarization; scaled: DMSO 0%, 113 µM cGMP 100%; activation, % at 11.4 µM; 0.083% of 340,000 active;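 active = percent activation above the mean of all tested compounds plus 3 SD, cut at about 19% in these data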;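 note: higher means more PKAc released from R1A so a rise in polarization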
dFosB act-1 – enhances mouse delta FosB homodimer DNA binding; P13346; purified delta FosB, TAMRA-CDK5 oligo fluorescence polarization; percent of positive-control signal above neutral wells; activation, % at 25 µM; 0.99% of 340,000 active; AID 493131;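 active = mean activation above about 17%, with every replicate also reaching it, limit read from the data, passing the limit was not always enough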
Target sequence (P13346 whole entry, looked up): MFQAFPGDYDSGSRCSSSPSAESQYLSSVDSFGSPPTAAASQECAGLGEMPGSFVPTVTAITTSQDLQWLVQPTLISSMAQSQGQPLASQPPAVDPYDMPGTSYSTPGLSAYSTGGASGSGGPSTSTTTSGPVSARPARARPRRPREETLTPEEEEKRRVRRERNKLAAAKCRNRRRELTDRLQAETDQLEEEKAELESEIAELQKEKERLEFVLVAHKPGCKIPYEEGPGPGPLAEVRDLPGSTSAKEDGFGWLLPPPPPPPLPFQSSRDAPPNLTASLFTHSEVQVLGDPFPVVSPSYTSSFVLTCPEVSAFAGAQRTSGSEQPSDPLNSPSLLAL
PKA-R2B activ – PKA-R2B complex activation; PKA-R2B holoenzyme dissociation, Cy5-IP20 fluorescence polarization; R2B truncated from residue 108, S112A mutant; 0% DMSO only, 100% 113 µM cGMP; activation, % at 11.4 µM; 0.079% of 340,000 active; AID 504700;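 active = activation above a cutoff set at the mean over all compounds plus 3 SD, cut at about 18% in these data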;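 note: higher means more holoenzyme dissociation and a rise in polarization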
CAL PDZ FP-2 – blocks peptide binding to human CAL PDZ domain; Q9HD26; purified CAL PDZ, TMR-peptide fluorescence polarization, 1 h; inhibition, % at 20 µM; 0.02% of 330,000 active; AID 504414;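 active = highest replicate inhibition of at least 40%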;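 note: plate controls were DMSO neutral control wells for no effect and unlabeled competitor peptide control wells for full effect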
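Read-out basis: mP drop reported as inhibition | Assay system: Tagged CAL PDZ protein CerCALP, purified | Benchmarks: Unlabelled peptide for full inhibition, DMSO wells as neutral | Schedule: 1 h incubation at room temperature before polarization reading | Buffer or medium: Sodium phosphate/NaCl buffer pH 7.4 with TCEP, IgG, Thesit | Doses: Single point, 20 µM | Measured by: Fluorescence polarization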
dFosB act-2 – activators of mouse delta FosB homodimer DNA binding. activation, % at 24.9 µM. 2,400 tested, under 10 active. shares compounds with dFosB act-1. purified delta FosB, TAMRA-CDK5 oligo fluorescence polarization; normalised: neutral wells 0, positive control 100;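 active = highest replicate activation at or above 34% and every replicate reaching that threshold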;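 note: higher polarization means more probe DNA bound by delta FosB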
An asterisk follows results filed as active; / = not tested or not shown.

SMILES	NTR1 ag	CAL PDZ FP-1	PKA-R1A act	dFosB act-1	PKA-R2B activ	CAL PDZ FP-2	dFosB act-2
CCc1ccc(N2CC(C)Cn3c2nc2c3c(=O)[nH]c(=O)n2C)cc1 (centres undefined)	0.2	-4.6	-1.7	-4.3	6.8	1.6	/
C/C(=N\NC(=O)c1ccc(OC2OCCOC2Oc2ccc(C(=O)N/N=C(\C)c3ccncc3)cc2)cc1)c1ccncc1 (centres undefined)	5.6	7.5	-0.8	96.7*	6.9	-1.1	2.8
Cc1cccnc1CCNCc1c(C(=O)N2C[C@@H](C)O[C@@H](C)C2)nc2ccc(Cl)cn12	0.9	/	-3.7	-10.3	-13.7	-0.3	/
COc1ccc(CCNC(=O)c2ccc3c(c2)S(=O)(=O)N=C2CCCCCN23)cc1OC	/	/	-3.4	/	2.1	/	/
O=C1C=C(c2ccccc2C(F)(F)F)C[C@@H](c2ccc3c(c2)OCO3)C1	5.3	-2.2	3.6	5.0	-2.1	-1.2	/
CCc1ccccc1NC(=O)CCc1nc(-c2ccc(C)cc2)no1	3.2	4.4	-3.3	20.5*	6.4	0.9	7.6
O=C(COc1coc(CN2CCN(c3ccccc3)CC2)cc1=O)NC1CCCC1	0.4	-3.0	-3.0	-8.5	-0.2	-0.8	/
Cc1ccc2nc(NC(=O)c3ccc(Cl)s3)sc2c1	0.3	/	3.5	25.9*	0.0	-0.4	-0.7
Cc1ccnc(NC(=S)NC(=O)c2cncc(Br)c2)c1	-0.8	1.8	-8.0	-7.1	1.5	-3.4	/
O=C(c1ccccc1)c1c[nH]c(C(=O)C(Cl)(Cl)Cl)c1	-1.3	0.6	1.2	10.3	-2.7	0.4	/
Cc1cc(C(=O)N/N=C\c2ccc(COc3ccc([N+](=O)[O-])cc3)o2)ccc1[N+](=O)[O-]	-1.8	19.2	-10.8	36.0*	2.1	/	1.6
Cc1ccc(C)c(OCC(=O)OCc2csc(CC(=O)Nc3ccccc3C)n2)c1	/	/	-4.6	/	-9.7	/	/
CC(C)CC(NC(=O)C(Cc1ccc(OCc2ccccc2)cc1)NC(=O)OC(C)(C)C)C(N)=O (centres undefined)	0.6	-3.3	-3.8	29.8*	1.8	-1.3	1.0
COc1ccc(C(=O)Cn2cnc3ccc(Cl)cc3c2=O)cc1F	-0.9	-2.3	1.2	26.0*	2.2	-0.2	0.3
COc1cc2c(cc1OC)C(c1ccc(-c3ccc(Cl)cc3Cl)o1)=NCC2	9.1	-1.1	-16.2	34.1*	-12.6	-0.7	-29.9
O=C(CN1C(=O)COc2ccccc21)Nc1ccccc1F	1.0	-6.9	-1.1	-0.1	-7.2	-0.8	/
CCOc1ccc(Br)cc1S(=O)(=O)NC1CCCC1	1.1	-4.2	4.0	-8.3	-8.6	0.0	/
COc1ccc2c(c1)c(=O)c(C(=O)c1ccc(C)cc1)cn2CC(=O)Nc1ccc(F)cc1	9.8	/	-0.4	22.4*	5.3	-1.5	-0.6
COc1ccc(N(CC(=O)Nc2ccc3c(c2)OCCO3)S(=O)(=O)c2c(C)noc2C)cc1	-0.2	-6.0	-11.1	36.9*	4.8	-1.9	2.6
O=C(NCCC(=O)N1CCCC(C(F)(F)F)C1)c1ccccc1Cl (centres undefined)	-0.9	-2.4	0.8	1.5	-5.5	0.2	/
COC(=O)c1cn(CC(=O)Nc2ccc(OC)cc2)c2ccccc12	0.0	-0.5	-9.7	4.3	7.6	-1.0	/
CC(C)CCNC(=O)CCC(=O)NNc1nc2ccccc2c2nc(-c3ccccc3)nn12	3.2	/	3.5	55.5*	3.5	-0.8	5.6
COc1ccc(Br)c(C(=O)OCC(=O)Nc2cc(C)on2)c1	/	/	8.5	/	-5.3	/	/
Cc1cc(C)c2c(n1)SCC(=O)N2CC(=O)Nc1ccc(F)cc1	-0.2	11.4	3.1	4.8	0.2	-0.7	/
CCC1CCc2sc(C(=O)NC3CCN(Cc4ccccc4)CC3)cc2C1 (centres undefined)	9.9	-3.6	-11.5	29.0*	-5.1	-3.2	0.9
SMILES	NTR1 ag	CAL PDZ FP-1	PKA-R1A act	dFosB act-1	PKA-R2B activ	CAL PDZ FP-2	dFosB act-2
Cc1ccc2nc(NC(=O)c3ccc4c(c3)OCO4)sc2c1	-0.9	-2.6	0.5	15.1	2.1	-3.4	/
CC(=O)Nc1cccc(C(=O)OC(C)C(=O)NC(=O)NC2CCCCC2)c1 (centres undefined)	-1.0	-2.9	-1.9	-11.7	-4.1	-3.7	/
Cn1c2ccccc2c2cnn(CC(=O)Nc3ccccc3Br)c(=O)c21	1.2	3.9	-9.5	6.9	-0.9	-0.3	/
COc1ccccc1C(=O)NC1CCN(C(=O)Nc2ccc(F)cc2)CC1	-0.5	-3.0	-0.2	-2.6	-4.7	-2.1	/
COc1ccc2c(Cl)c(C(=O)N/N=C/c3ccc4c(c3)OCO4)sc2c1	3.9	1.2	-0.2	34.0*	0.3	-2.2	-0.5
O=C1COc2ccc(C(=O)CSc3nnc(NCc4ccccc4)s3)cc2N1	0.4	-8.3	0.0	43.0*	-0.9	-1.6	1.2
C#CCN(C[C@H]1[C@H](OC(=O)NC2CC2)[C@H](OC(=O)NC2CC2)C[C@@H](C(=O)OC)[C@H]1C(=O)OC)S(=O)(=O)c1ccc(C)cc1	/	/	-4.3	/	-0.6	/	/
Cc1ccc(S(=O)(=O)N2CC3(O)CN(C(=O)OC(C)C)N(C(=O)OC(C)C)CC3(OC(=O)NCC3CCCCC3)C2)cc1 (centres undefined)	/	/	-5.4	/	0.1	/	/
C/C(=N\N=C(/N)SC1CC(=O)N(c2ccc(Cl)c(Cl)c2)C1=O)c1cccs1 (centres undefined)	13.0	-4.0	0.3	25.2*	-6.1	-2.9	2.7
O=C(COc1ccc2c(c1)OCO2)Nc1ccc2c(c1)oc1ccccc12	-2.0	-4.2	-1.1	81.3*	-10.3	/	2.5
Cc1nc(NC(=S)NC(=O)c2cncc(Br)c2)ccc1Br	3.0	8.6	4.2	20.7*	5.2	-0.5	1.2
O=C1CS/C(=N\N=C\c2ccco2)N1c1ccccc1	1.7	5.2	-1.6	-2.1	-6.2	-0.4	/
C/C(=N/NC(=O)c1ccc2c(c1)OCO2)c1ccc(NC(=O)C(F)(F)F)cc1	/	-8.5	-4.9	27.7*	-8.5	0.1	1.0
O=C(COC(=O)C1C2CC3OC(=O)C1C3C2)Nc1ccccc1 (centres undefined)	-0.1	/	-3.9	-1.1	-2.6	0.8	/
COc1cc2sc(-c3ccc(S(C)(=O)=O)cc3)c(-c3ccc4c(c3)OCO4)c2cc1OC	4.7	-2.8	0.1	7.5	7.3	-0.8	/
C=CCn1c(SCC(=O)Nc2ccc(C(=O)O)cc2)nc2sc(C)c(C)c2c1=O	0.5	-4.5	-4.4	4.7	-16.1	-1.4	/
COc1ccc(CCNC(=O)c2nnn(CC(=O)Nc3c(C)cc(C)cc3C)c2N)cc1OC	-1.9	-1.9	-15.5	80.5*	1.1	-2.6	3.3

Screening results from PubChem.
